High-throughput results (PubChem BioAssay)
DAGLB inhibitor – blocks human DAGLB lipase activity. AID 504411. 340,000 tested, 0.059% active. HEK293T DAGLB membrane lysate, EnzChek fluorogenic substrate. inhibition, % at 5.17 µM; in the data active = inhibition above about 34%
Cardio protect – modulators protecting cardiomyocytes from myocardial damage. H9c2 cardiomyocytes, H2O2 injury protection, ATPLite, 2 h. AID 588492. 360,000 tested, 0.63% active. protection from H2O2 cell death, % at 20 µM;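 active = compounds giving at least 50% protection of heart cells from peroxide-induced death in the single-dose screen, raw or plate-pattern-corrected value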
H9c2 TAG inh – inhibitors of triacylglycerol accumulation; inhibition, % at 12.5 µM; H9c2 cells, Nile Red lipid (TAG) fluorescence; cells loaded with 200 µM oleic acid; 230,000 tested, 0.66% active;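 active = pattern-corrected inhibition of lipid staining of at least 50% with the nuclear-stain viability signal not falling by more than 50%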
DDE Tn7 FP inh – DD(E)-Tn7 binding inhibition, primary FP screen; FP displacement of FITC-Tn7 peptide from fibrin DD(E); 0% = median of compound wells per plate; inhibition, % at 8.3 µM; 370,000 tested, 0.13% active; AID 720508;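 active = inhibition above the mean of compounds falling within the control limits plus 3 SD of them, cut at about 14% in these data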
Target sequence (P02675 whole entry, looked up): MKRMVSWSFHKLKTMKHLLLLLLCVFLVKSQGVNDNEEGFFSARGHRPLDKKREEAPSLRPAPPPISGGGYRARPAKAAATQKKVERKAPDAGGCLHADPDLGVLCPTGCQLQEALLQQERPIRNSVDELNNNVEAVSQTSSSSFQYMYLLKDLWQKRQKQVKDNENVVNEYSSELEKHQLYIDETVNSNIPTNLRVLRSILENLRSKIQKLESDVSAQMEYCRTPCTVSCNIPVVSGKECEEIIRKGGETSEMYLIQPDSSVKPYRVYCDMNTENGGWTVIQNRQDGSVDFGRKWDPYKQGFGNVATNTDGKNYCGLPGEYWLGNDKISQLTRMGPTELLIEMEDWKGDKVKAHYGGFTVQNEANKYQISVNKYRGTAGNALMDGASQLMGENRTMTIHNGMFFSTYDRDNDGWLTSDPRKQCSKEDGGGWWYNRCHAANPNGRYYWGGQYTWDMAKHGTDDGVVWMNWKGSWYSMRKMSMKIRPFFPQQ
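Assay system: Fibrin-DD(E) protein isolated from polymerized human fibrin clots; read-out basis: percent inhibition; medium: Tris/NaCl/CaCl2 buffer, pH 7.8; signal: FP measurement; incubation: 10 min plus 3 h, room temperature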
DDE Tn6 FP inh – DD(E)-Tn6 binding inhibition, primary FP screen; Fibrin DD(E) TRITC-Tn6 fluorescence polarization displacement; inhibition, % at 8.3 µM; 370,000 tested, 0.21% active; AID 720509;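 active = inhibition above a per-campaign cutoff: mean of compounds within control limits plus 3 SD, cut at about 15% in these data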
MT1-MMP act inh – blocks activation of human MT1-MMP | P50281 | HT1080 RFP-PRO-GFP cells, GFP/RFP ratio fluorescence, overnight; percent of plate control window, DMSO zero | GFP/RFP ratio change, % at 20 µM | 360,000 tested, 0.061% active | AID 651647;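 active = GFP/RFP ratio change of at least 30% with cell ATP level not reduced by more than half and red fluorescence within 50% of control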
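Read-out: GFP/RFP fluorescence ratio; Test system: RFP-PRO-GFP reporter HT1080 cells; Compound dosing: single-point 20 µM compound, 1% DMSO; Times: overnight compound exposure at 37 °C.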
Tn7 DDE conf – DD(E)-Tn7 binding inhibition, FP confirmation. inhibition, % at 8.3 µM. 460 tested, 5% active. FP displacement of TRITC-Tn7 peptide from DD(E); 0% set at plate's compound-well median. shares compounds with DDE Tn7 FP inh. AID 720628;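 active = inhibition above the campaign cutoff, the mean of compounds within control limits plus 3 SD, cut at about 14% in these data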;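 note: displacers lower polarization since freed probe rises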
DDE Tn7 FP ctr – counter-screen for inhibitors of Tn7 peptide binding to fibrin DD(E). shares compounds with DDE Tn7 FP inh. TRITC-Tn7 probe displacement, fluorescence polarization. inhibition, % at 8.3 µM. 460 tested, 3% active. AID 720633;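 active = inhibition above the cutoff, the mean of compounds lying between the control bounds plus 3 SD of those compounds, cut at about 17% in these data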
A number is an active result. An excerpt weighted towards active compounds, which were near 1.4% of everything screened.

COCCCn1cnc2c(c1=O)c1nc3ccccc3nc1n2-c1ccccc1 was read as DAGLB inhibitor inactive, Cardio protect inactive, H9c2 TAG inh inactive, DDE Tn7 FP inh inactive, DDE Tn6 FP inh inactive and MT1-MMP act inh inactive.
Screening Cc1cc(C(=O)Nc2ccc(F)cc2)n(-c2ccccc2)n1 returned DDE Tn7 FP inh inactive and DDE Tn6 FP inh inactive.
`COc1cccc(OC)c1C(=O)Nc1sc2c(c1C#N)CCC2` gave DAGLB inhibitor inactive, Cardio protect inactive, H9c2 TAG inh inactive, DDE Tn7 FP inh 14, DDE Tn6 FP inh inactive, MT1-MMP act inh inactive, Tn7 DDE conf inactive and DDE Tn7 FP ctr inactive.
Screening COc1cc(OC)c(CNC2CCCCCC2)cc1Br returned DAGLB inhibitor inactive, Cardio protect inactive, H9c2 TAG inh inactive, DDE Tn7 FP inh 15, DDE Tn6 FP inh inactive, MT1-MMP act inh inactive, Tn7 DDE conf inactive and DDE Tn7 FP ctr inactive.
For O=C(c1cc(-c2ccc(O)cc2)on1)N1CCc2ccccc2C1 the results were DAGLB inhibitor inactive, Cardio protect inactive, DDE Tn7 FP inh 18, DDE Tn6 FP inh inactive, MT1-MMP act inh inactive, Tn7 DDE conf inactive and DDE Tn7 FP ctr inactive.
Screening COc1cc2c(C(=O)N3CCN(C)CC3)c(C)n(-c3ccccc3)c2cc1Br returned DAGLB inhibitor inactive, Cardio protect inactive, DDE Tn7 FP inh inactive, DDE Tn6 FP inh inactive and MT1-MMP act inh inactive.
`O=C1CN(S(=O)(=O)c2cc(Br)ccc2Br)CCN1` gave DAGLB inhibitor inactive, Cardio protect inactive, H9c2 TAG inh inactive, DDE Tn7 FP inh inactive, DDE Tn6 FP inh inactive and MT1-MMP act inh inactive.
Screening Oc1cccc(Nc2ccccc2)c1 returned DAGLB inhibitor inactive, Cardio protect inactive, DDE Tn7 FP inh 14, DDE Tn6 FP inh inactive, MT1-MMP act inh inactive, Tn7 DDE conf inactive and DDE Tn7 FP ctr inactive.
`c1coc(-c2nnc(SCc3cn4ccccc4n3)o2)c1` gave DAGLB inhibitor inactive, Cardio protect inactive, H9c2 TAG inh inactive, DDE Tn7 FP inh 14, DDE Tn6 FP inh inactive, MT1-MMP act inh inactive, Tn7 DDE conf inactive and DDE Tn7 FP ctr inactive.
Screening COc1ccc2c(CC(=O)O)cc(=O)oc2c1 returned DAGLB inhibitor inactive, Cardio protect inactive, H9c2 TAG inh inactive, DDE Tn7 FP inh 15, DDE Tn6 FP inh inactive, MT1-MMP act inh inactive, Tn7 DDE conf inactive and DDE Tn7 FP ctr inactive.
For CCOC(=O)N1CCN(C(=O)C[C@H]2C(=O)N(CCCOC)C3=CCCCC[C@]32C(=O)OC)CC1 the results were DDE Tn7 FP inh inactive and DDE Tn6 FP inh inactive.
For CCn1c(CNc2ccc(C)cc2)nnc1SCC(=O)NCc1ccccc1 the results were DAGLB inhibitor inactive, Cardio protect inactive, DDE Tn7 FP inh inactive, DDE Tn6 FP inh inactive and MT1-MMP act inh inactive.
`C[C@@H]1COC(=O)[C@H](Cc2ccc(F)cc2)C/C=C\C[C@@H](CC(=O)NCCO)C(=O)N1` gave DAGLB inhibitor inactive, Cardio protect inactive, H9c2 TAG inh inactive, DDE Tn7 FP inh 15, DDE Tn6 FP inh inactive, MT1-MMP act inh inactive, Tn7 DDE conf inactive and DDE Tn7 FP ctr inactive.
Screening COC(=O)c1ccc(Cn2c(C)c(C(=O)NCc3ccc(C#N)cc3)sc2=O)o1 returned Cardio protect inactive, H9c2 TAG inh inactive, DDE Tn7 FP inh 14, DDE Tn6 FP inh inactive, MT1-MMP act inh inactive, Tn7 DDE conf inactive and DDE Tn7 FP ctr inactive.
CCCCCCCCN1C(=O)[C@@H](CC(=O)NCCCN2CCCC2=O)C[C@@]2(C(=O)OC)C1=C[C@H](COCc1ccccc1)O[C@@H]2C was read as DDE Tn7 FP inh inactive and DDE Tn6 FP inh inactive.
For COc1ccc(CN2CCN(Cc3ccco3)CC2)c(OC)c1 the results were DAGLB inhibitor inactive, Cardio protect inactive, DDE Tn7 FP inh 14, DDE Tn6 FP inh inactive, MT1-MMP act inh inactive, Tn7 DDE conf inactive and DDE Tn7 FP ctr inactive.
Screening Cc1cc(C)cc(OCC(C)CN2CCC(C(O)(c3ccccc3)c3ccccc3)CC2)c1 (centres undefined) returned DDE Tn7 FP inh inactive and DDE Tn6 FP inh inactive.
`CC(CCc1ccco1)NC(=O)Cn1ncc2c(=O)oc3ccccc3c21` (centres undefined) gave DAGLB inhibitor inactive, Cardio protect inactive, H9c2 TAG inh inactive, DDE Tn7 FP inh 15, DDE Tn6 FP inh inactive, MT1-MMP act inh inactive, Tn7 DDE conf inactive and DDE Tn7 FP ctr inactive.
Screening C=C1C(=O)[C@]23C[C@H]1CCC2[C@@]1(C)C(C[C@@H]3O)[C@](C)(C(=O)OC)CC[C@@H]1O (some centres undefined) returned Cardio protect inactive, DDE Tn7 FP inh inactive, DDE Tn6 FP inh inactive and MT1-MMP act inh inactive.
Screening COc1ccc(C(=O)CSc2nnc(-c3ccccc3)n2-c2ccc(Cl)cc2)cc1 returned DDE Tn7 FP inh inactive and DDE Tn6 FP inh inactive.
`CC(C)N(Cc1cn(Cc2ccccc2)nn1)S(=O)(=O)c1ccccc1Br` gave DDE Tn7 FP inh inactive and DDE Tn6 FP inh inactive.
`Nn1c(SCc2ccc(Br)cc2)nnc1-c1n[nH]c2c1CCC2` gave DDE Tn7 FP inh inactive and DDE Tn6 FP inh inactive.
COc1ccc(-c2c(Cc3ccccc3)nc(NC(=O)c3ccccc3)n2Cc2ccccc2)cc1 was read as DDE Tn7 FP inh inactive and DDE Tn6 FP inh inactive.
Cc1cccc(N2C(=O)CN(Cc3cccs3)C2=S)c1 was read as DAGLB inhibitor inactive, Cardio protect inactive, H9c2 TAG inh inactive, DDE Tn7 FP inh 15, DDE Tn6 FP inh inactive, MT1-MMP act inh inactive, Tn7 DDE conf inactive and DDE Tn7 FP ctr inactive.
Screening COCCNC(=O)c1cc2c(c(-c3cccc(-c4cc5ccccc5o4)c3)n1)[C@H](CCO)N(S(=O)C(C)(C)C)C2 (some centres undefined) returned Cardio protect inactive, DDE Tn7 FP inh inactive, DDE Tn6 FP inh inactive and MT1-MMP act inh inactive.
O=C1CN(C(=O)c2ccc3nc(Cc4cccc(Cl)c4)oc3c2)CCN1 was read as DAGLB inhibitor inactive, Cardio protect inactive, H9c2 TAG inh inactive, DDE Tn7 FP inh 14, DDE Tn6 FP inh inactive, MT1-MMP act inh inactive, Tn7 DDE conf inactive and DDE Tn7 FP ctr inactive.
For C/C(=N/NC(=O)c1cccs1)c1cccc(N)c1 the results were DAGLB inhibitor inactive, Cardio protect inactive, H9c2 TAG inh inactive, DDE Tn7 FP inh inactive, DDE Tn6 FP inh inactive and MT1-MMP act inh inactive.
